PG9 Ab binder = binds the HIV-1 gp120 antibody PG9. hit rate 0.43% among 360,000. AID 624416. inhibition, % at 6.7 µM. TR-FRET gp120-PG9 antibody binding; in the data active means inhibition above about 8.5%
NR1D1 modulator = modulators of human Rev-erb alpha DNA binding; P20393; Rev-erbα–FITC-DNA binding, fluorescence polarization, 90 min; activity, % at 10 µM; hit rate 0.79% among 370,000;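 active means activity above about 14%, limit read from the data; passing the limit was not always enough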
NR2E3 ag-1 = human photoreceptor-specific nuclear receptor agonism; Q9Y5X4; CHO-S Gal4-NCOR/VP16-NR2E3 two-hybrid, luciferase; inhibition of corepressor binding, % at 3.98 µM; hit rate 0.35% among 360,000; AID 602229;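 active means inhibition above the mean of all tested compounds plus 3 SD, cut at about 70% in these data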;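 further: higher means lower luciferase signal from less NR2E3 corepressor binding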
Target sequence (Q9Y5X4 whole entry, looked up, the tested form may be a part): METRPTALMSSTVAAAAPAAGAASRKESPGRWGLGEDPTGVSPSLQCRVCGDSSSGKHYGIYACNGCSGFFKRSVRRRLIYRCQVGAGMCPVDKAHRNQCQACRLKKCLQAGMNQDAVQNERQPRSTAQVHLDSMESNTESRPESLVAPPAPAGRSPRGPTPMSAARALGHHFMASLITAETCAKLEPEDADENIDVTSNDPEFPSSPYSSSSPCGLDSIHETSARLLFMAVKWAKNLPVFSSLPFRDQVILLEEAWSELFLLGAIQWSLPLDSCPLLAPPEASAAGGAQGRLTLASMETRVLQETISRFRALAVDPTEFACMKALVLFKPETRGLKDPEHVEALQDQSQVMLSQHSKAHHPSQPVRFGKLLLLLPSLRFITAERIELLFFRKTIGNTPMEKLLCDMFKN
NR2E3 ag-2 = agonists of human nuclear receptor NR2E3 | Q9Y5X4 | GST-NR2E3/biotin-RetCOR TR-FRET, 1536-well | inhibition of corepressor binding, % at 4.78 µM | hit rate 0.12% among 320,000 | AID 2300;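 active means percent inhibition above the cutoff of mean plus 3 SD of all tested compounds, set per screening campaign, cut at about 20% in these data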
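Test system – NR2E3–RetCOR corepressor complex · Quantity – NR2E3 fusion 1.35 nM · Buffer or medium – Tris pH 7.5 · Incubation – Compound–protein incubation for 5 h at 4 °C · Technique – TR-FRET, Eu(K)-anti-GST donor, streptavidin-D2 acceptor, ex 340, em 617/671 nm · Evaluation – percent inhibition of 671/617 nm emission ratio versus biotin and DMSO controls · Plate – 1536-well format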
GalR3 antag = human GalR3 antagonism | HEK293 GalR3-CNG cAMP membrane potential fluorescence; galR3 body fused to GalR1 C-terminus | inhibition, % at 3 µM | hit rate 0.44% among 360,000 | AID 651719;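 active means inhibition above the screen-wide average plus 3 SD, cut at about 13% in these data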;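 further: forskolin and galanin both at EC90 stimulate the cells; cAMP rise reported by CNG channel membrane potential dye signal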
NR1D1 mod conf = confirmation of modulators of human Rev-erb alpha DNA binding; shares compounds with NR1D1 modulator; Rev-erb alpha FITC-DNA binding, fluorescence polarization, 90 min; activation, % at 25 µM; hit rate 61% among 3,000; AID 1259319;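 active means activation at or above a set limit, or at least 3 SD above the negative control mean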
RORg counter = counter-screen for Rev-erb alpha modulators: RORgamma DNA binding. hit rate 8% among 910. purified RORgamma protein-FITC-DNA binding, fluorescence polarization. shares compounds with NR1D1 modulator. IC50, µM. AID 1259320;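 active means Compounds whose fitted half-maximal concentration for disrupting protein-DNA binding is below 10 micromolar; the record names Rev-erb in its text, so the target is in doubt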
A number is an active result; - = inactive; . = not tested or not shown. An excerpt weighted towards active compounds, which were near 1.8% of everything screened.

SMILES	PG9 Ab binder	NR1D1 modulator	NR2E3 ag-1	NR2E3 ag-2	GalR3 antag	NR1D1 mod conf	others
C[C@H]1[C@@H](NC(=O)c2cccc(C(F)(F)F)c2)CC[C@@]23CCCN2C(=O)CCC[C@@H]13	.	-	.	.	.	.
CC(OC(=O)c1cc2sccc2n1C)C(=O)NCc1cccs1 (stereo unspecified)	-	-	-	-	-	.
CC1(C)Cc2ccccc2-c2c1c(=O)n(Cc1ccccc1)c1nnnn21	-	-	-	-	-	.
NC(=O)COc1ccc(/C=N\NC(=O)c2ccc(-c3ccccc3)cc2)cc1	-	35	-	-	-	21
CC(=O)Oc1ccc(/C=N\NC(=O)c2cc3c(ccc4ccccc43)o2)cc1	-	32.6	-	-	-	33.4	RORg counter=-
O=c1[nH]c2ccccc2nc1/C=C(\O)c1cccs1	-	43	-	-	-	22
CN(C)c1ccc(N=Nc2ccccc2C(=O)OCC(=O)N2CCCCCC2)cc1	-	26.8	-	-	-	34.8	RORg counter=-
O=C(O)c1cccc(N2C(=O)c3cccc4c(Cl)ccc(c34)C2=O)c1	-	-	-	-	-	.
COc1cccc(-c2nn(-c3ccccc3)cc2C(=O)OCC(=O)Nc2ncc(Cl)cc2Cl)c1	-	-	-	-	-	.
CCOC(=O)c1c(NC(=O)COC(=O)c2ccc(O)cc2)sc(C(=O)NC)c1C	-	38	-	-	-	29
COC(=O)c1c(S(N)(=O)=O)c2ccccc2n1C	-	-	-	-	-	.
CCCCCCc1nc2nc(Cl)c(Cl)nc2[nH]1	-	22	-	.	-	-
O=C(CSc1nc(-c2ccccc2F)nc2nc[nH]c12)Nc1c(Cl)cc(Cl)cc1Cl	-	38	.	-	-	-
CN(C)c1ccc(N=Nc2ccccc2C(=O)OCC(=O)N2CCCC2)cc1	-	36.2	-	-	-	40.1	RORg counter=1.25
COc1cc(N=Nc2cccc(S(N)(=O)=O)c2)c2ccccc2c1N	-	34.8	-	-	-	-
CCc1ccc([C@H]2[C@@H]3C(=O)C[C@@H]4C(=O)N(C)C(=O)[C@@H]4[C@@H]3CN2S(=O)(=O)c2ccc(C)cc2)cc1	-	16.0	-	.	-	-
Fc1ccc(-c2nc3ccccc3c3nc4ccccc4n23)cc1	-	26.2	-	-	-	19.4
Cc1ccc(C)c(CN2C(=O)C3CCCN3c3ccc(C#N)cc32)c1 (stereo unspecified)	-	49	-	-	-	36
Cc1ccc(OCCCC(=O)Nc2ccc(Cl)c(S(=O)(=O)N3CCOCC3)c2)cc1	-	-	-	-	-	.
C/C=C/C=C/C(=O)c1cc(C)c(OC(=O)CNC(=O)OC(C)(C)C)c(C)c1O	-	-	.	.	-	.
CC(C)CCn1c(SCC(=O)NC2CCS(=O)(=O)C2)nc2cc(Cl)ccc2c1=O (stereo unspecified)	-	21	-	-	-	21
O=C(O)C(=Cc1ccc([N+](=O)[O-])cc1)c1ccccc1	-	-	.	.	-	.
COCCN1CCC(CNCc2cn[nH]c2-c2ccc(C)c(C)c2)C1 (stereo unspecified)	-	-	-	-	-	.
COc1cc(-c2noc(-c3cccc(Cl)c3)n2)cc(OC)c1OC	-	73.6	-	-	-	122.7
CC(=O)Nc1ccc(NS(=O)(=O)c2ccc(-c3cnc(C4CC4)o3)cc2)cc1	-	-	-	-	-	.
SMILES	PG9 Ab binder	NR1D1 modulator	NR2E3 ag-1	NR2E3 ag-2	GalR3 antag	NR1D1 mod conf	others
Cc1cccc(N2C(=O)c3cccc4c(N)ccc(c34)C2=O)c1	-	245	-	-	-	199	RORg counter=-
COc1ccc(OC)c(CN2C(=O)c3ccnn3CC2(C)c2nnnn2C2CCCC2)c1 (stereo unspecified)	.	-	.	.	.	.
Cc1ccc(NC(=O)c2ccc3c(c2)OCO3)cc1Cl	-	-	-	-	-	.
COc1ccc(N2CCN(c3ccc(NC(=O)C4CCCCC4)cc3C#N)CC2)cc1	-	30.5	-	-	-	-
CC(=O)c1ccc(NC(=O)COc2ccccc2C(=O)Nc2ccccc2)cc1	-	-	-	-	-	.
C[N+]1=C(N)N[C@@]2(C=C3CCCCC3n3c(=O)n(-c4ccccc4)c(=O)n32)C1 (stereo partly specified)	.	-	.	.	.	.
Cc1ccc(-c2cc(-c3nnc(SCC(=O)NC4CCCCC4)n3N)[nH]n2)cc1	.	-	.	.	.	.
Cn1c(=O)c(C(=O)Nc2ccccc2S(N)(=O)=O)c(O)c2ccccc21	-	-	-	-	-	.
C=CCN1C(=O)[C@@H](CC(=O)NCCCC)[C@]2(C(=O)OC)CCCCC=C12	.	-	.	.	.	.
COc1ccc2c(COC(=O)c3ccc(C)c(S(=O)(=O)N4CCOCC4)c3)cc(=O)oc2c1	-	21	-	.	-	26
O=C(CSc1nc2ccccc2nc1N1CCCCC1)N1CCN(C(c2ccccc2)c2ccc(Cl)cc2)CC1 (stereo unspecified)	.	19	.	.	.	21
COc1cc2cc(CN(C(=O)NC3CCCCC3)C3CCCC3)c(=O)[nH]c2cc1OC	-	-	-	-	-	.
COc1ccc(NS(=O)(=O)c2cccc(C(=O)N3CCN(Cc4ccc5c(c4)OCO5)CC3)c2)cc1	-	-	-	-	-	.
Cc1c(Cl)cccc1NC(=O)Cn1cc(C(F)(F)F)cc(Cl)c1=O	-	43.6	-	-	-	42.7	RORg counter=-
CC(=O)Oc1cc(C)c(OC(C)=O)c2ccccc12	.	-	.	.	.	.
COc1ccc(C(=O)/C(C#N)=N/Nc2ccc([N+](=O)[O-])cc2)cc1	-	44.4	-	-	-	35.7	RORg counter=-
COc1ccc(OC)c(NC(=O)C2CCN(c3cc(-c4ccccc4)nc4ncnn34)CC2)c1	-	35	-	-	-	-
CCOC(=O)Cn1c(=NC(=O)c2cccs2)sc2cc(C(=O)OC)ccc21	-	85	-	-	-	75	RORg counter=-
O=C(Nc1ccc(F)cc1)c1sc2cc(C(F)(F)F)cnc2c1-c1cccs1	-	49.3	-	-	-	21.1
N#C/C(=C(/O)c1cccc(F)c1)c1nc2ccccc2s1	-	-	-	-	-	.
COc1ccc(C2CC(O)(c3ccccc3)Oc3cc(OC)c(OC)c(OC)c32)cc1 (stereo unspecified)	-	-	-	-	-	.
Cc1oc2c(C)c(O)ccc2c(=O)c1-c1ccc2ccccc2n1	-	23	-	-	-	20
COc1ccc(C(=O)N2C(=O)c3ccc(N)cc3C2=O)cc1	-	23	-	-	-	-
C/C=C/C=C/C(=O)N1C[C@H](C)N(C)C[C@H]1C	.	-	.	.	.	.
O=C(c1cc2cc(Cl)ccc2[nH]1)N1CCc2ccccc2C1	-	60	-	-	-	-
CN1Cc2nnn(Cc3ccccc3)c2-c2cc(N3CCCCC3)ccc2S1(=O)=O	.	-	.	.	.	.
O=C1c2cccc3cccc(c23)C(=O)N1OS(=O)(=O)c1ccc(Cl)cc1	-	22	-	-	-	-

From PubChem
